In ChEMBL document CHEMBL1127395, “Synthesis and antimicrobial activity of novel 3-[(aminopyrimidiniumyl)thio]methyl cephalosporins” (1994):
≈ marks a conversion by molar mass, not a printed value.

Assays:
[1] = tested on: Staphylococcus epidermidis; experiment: In vitro minimum inhibitory concentration for Staphylococcus epidermidis (ATCC-12228) by agar dilution method; type: functional; conditions: Staphylococcus epidermidis; read-out: MIC
Procedure, shortened: (§1)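 Two-fold serial dilutions of each compound dispersed in Mueller-Hinton agar; plates spot-inoculated with 2 μL of standard test strain at 10^7 CFU/mL, incubated 37 °C for 20 h; MIC read as lowest concentration inhibiting growth.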

Proteus vulgaris = experiment: In vitro minimum inhibitory concentration for Proteus vulgaris (ATCC-6059) by agar dilution method; type: functional; conditions: Proteus vulgaris; read-out: MIC; procedure, shortened: as §1
Klebsiella pneumoniae = experiment: In vitro minimum inhibitory concentration for Klebsiella pneumoniae (ATCC-10031) by agar dilution method; type: functional; conditions: Klebsiella pneumoniae; read-out: MIC
Klebsiella aerogenes = experiment: In vitro minimum inhibitory concentration for Enterobacter aerogenes (ATCC-29751) by agar dilution method; type: functional; conditions: Klebsiella aerogenes; read-out: MIC; procedure, shortened: as §1
Serratia marcescens = experiment: In vitro minimum inhibitory concentration for Serratia marcescens (ATCC-27117) by agar dilution method; type: functional; conditions: Serratia marcescens; read-out: MIC; procedure, shortened: as §1
Enterobacter cloacae = experiment: In vitro minimum inhibitory concentration for Enterobacter cloacae (ATCC-27508) by agar dilution method; type: functional; conditions: Enterobacter cloacae; read-out: MIC; procedure, shortened: as §1
Pseudomonas aeruginosa [2] = experiment: In vitro minimum inhibitory concentration for Pseudomonas aeruginosa (ATCC 10145) by agar dilution method; type: functional; procedure, shortened: as §1
Citrobacter freundii = experiment: In vitro minimum inhibitory concentration for Citrobacter freundii (ATCC-8090) by agar dilution method; type: functional; conditions: Citrobacter freundii; read-out: MIC; procedure, shortened: as §1
Escherichia coli = experiment: In vitro minimum inhibitory concentration for Escherichia coli (ATCC-10536) by agar dilution method; type: functional; conditions: Escherichia coli; read-out: MIC; procedure, shortened: as §1
Staphylococcus aureus [3] = experiment: In vitro minimum inhibitory concentration for Staphylococcus aureus (ATCC 6538p) by agar dilution method; type: functional; conditions: Staphylococcus aureus, ATCC 6538p; read-out: MIC; procedure, shortened: as §1
Pseudomonas aeruginosa [4] = experiment: In vitro minimum inhibitory concentration for Pseudomonas aeruginosa (ATCC-27853) by agar dilution method; type: functional; conditions: Pseudomonas aeruginosa; read-out: MIC; procedure, shortened: as §1
Salmonella typhimurium = experiment: In vitro minimum inhibitory concentration for Salmonella Typhimurium (ATCC-14028) by agar dilution method; type: functional, Salmonella enterica subsp. enterica serovar Typhimurium; conditions: Salmonella enterica; read-out: MIC; procedure, shortened: as §1
Staphylococcus aureus [5] = experiment: In vitro minimum inhibitory concentration for Staphylococcus aureus (ATCC 6538p) by agar dilution method

SMILES	MIC [1] [µg/mL]	MIC (Proteus vulgaris) [µg/mL]	MIC (Klebsiella pneumoniae) [µg/mL]	MIC (Klebsiella aerogenes) [µg/mL]	MIC (Serratia marcescens) [µg/mL]	MIC (Enterobacter cloacae) [µg/mL]	MIC (Pseudomonas aeruginosa [2]) [µg/mL]	MIC (Citrobacter freundii) [µg/mL]	MIC (Escherichia coli) [µg/mL]	MIC (Staphylococcus aureus [3]) [µg/mL]	MIC (Pseudomonas aeruginosa [4]) [µg/mL]	MIC (Salmonella typhimurium) [µg/mL]	MIC (Staphylococcus aureus [5]) [µg/mL]
CC(C)(O/N=C(\C(=O)NC1C(=O)N2C(C(=O)[O-])=C(CSc3nc(N)cc(N)[n+]3N)CSC12)c1cnc(N)s1)C(=O)O (stereo unspecified)	2 (≈ 3.2 µM)	0.02 (≈ 0.032 µM)	0.06 (≈ 0.096 µM)	1 (≈ 1.6 µM)	0.06 (≈ 0.096 µM)	0.02 (≈ 0.032 µM)	1 (≈ 1.6 µM)	0.06 (≈ 0.096 µM)	0.06 (≈ 0.096 µM)	4 (≈ 6.4 µM)	1 (≈ 1.6 µM)	0.13 (≈ 0.208 µM)	–
CC(C)(O/N=C(\C(=O)NC1C(=O)N2C(C(=O)[O-])=C(CSc3nc(N)c4c([n+]3N)CCC4)CSC12)c1cnc(N)s1)C(=O)O (stereo unspecified)	2 (≈ 3.08 µM)	0.06 (≈ 0.0923 µM)	0.06 (≈ 0.0923 µM)	0.25 (≈ 0.385 µM)	0.13 (≈ 0.2 µM)	0.02 (≈ 0.0308 µM)	2 (≈ 3.08 µM)	0.03 (≈ 0.0462 µM)	0.06 (≈ 0.0923 µM)	4 (≈ 6.16 µM)	2 (≈ 3.08 µM)	0.13 (≈ 0.2 µM)	–
CC(C)(O/N=C(\C(=O)NC1C(=O)N2C(C(=O)[O-])=C(CSc3nc(N)cc(N)[n+]3-c3ccccc3)CSC12)c1cnc(N)s1)C(=O)O (stereo unspecified)	2 (≈ 2.92 µM)	0.13 (≈ 0.19 µM)	0.13 (≈ 0.19 µM)	0.5 (≈ 0.729 µM)	0.5 (≈ 0.729 µM)	0.06 (≈ 0.0875 µM)	4 (≈ 5.83 µM)	0.25 (≈ 0.365 µM)	0.25 (≈ 0.365 µM)	4 (≈ 5.83 µM)	2 (≈ 2.92 µM)	0.5 (≈ 0.729 µM)	–
CCC[n+]1c(N)cc(N)nc1SCC1=C(C(=O)[O-])N2C(=O)C(NC(=O)/C(=N\OC(C)(C)C(=O)O)c3cnc(N)s3)C2SC1 (stereo unspecified)	2 (≈ 3.07 µM)	0.06 (≈ 0.0921 µM)	0.13 (≈ 0.199 µM)	2 (≈ 3.07 µM)	0.25 (≈ 0.384 µM)	0.03 (≈ 0.046 µM)	4 (≈ 6.14 µM)	0.25 (≈ 0.384 µM)	0.13 (≈ 0.199 µM)	–	2 (≈ 3.07 µM)	0.25 (≈ 0.384 µM)	2 (≈ 3.07 µM)
CC(C)(O/N=C(\C(=O)NC1C(=O)N2C(C(=O)O)=C(CSc3nccc(N)n3)CSC12)c1cnc(N)s1)C(=O)O (stereo unspecified)	16 (≈ 26.9 µM)	0.063 (≈ 0.106 µM)	0.5 (≈ 0.841 µM)	8 (≈ 13.5 µM)	1 (≈ 1.68 µM)	0.5 (≈ 0.841 µM)	16 (≈ 26.9 µM)	1 (≈ 1.68 µM)	1 (≈ 1.68 µM)	32 (≈ 53.8 µM)	8 (≈ 13.5 µM)	1 (≈ 1.68 µM)	–

The remaining lines, values ahead:

MIC [1] [µg/mL]	MIC (Proteus vulgaris) [µg/mL]	MIC (Klebsiella pneumoniae) [µg/mL]	MIC (Klebsiella aerogenes) [µg/mL]	MIC (Serratia marcescens) [µg/mL]	MIC (Enterobacter cloacae) [µg/mL]	MIC (Pseudomonas aeruginosa [2]) [µg/mL]	MIC (Citrobacter freundii) [µg/mL]	MIC (Escherichia coli) [µg/mL]	MIC (Staphylococcus aureus [3]) [µg/mL]	MIC (Pseudomonas aeruginosa [4]) [µg/mL]	MIC (Salmonella typhimurium) [µg/mL]	MIC (Staphylococcus aureus [5]) [µg/mL]	SMILES
2 (≈ 2.8 µM)	0.25 (≈ 0.35 µM)	0.13 (≈ 0.182 µM)	2 (≈ 2.8 µM)	2 (≈ 2.8 µM)	0.13 (≈ 0.182 µM)	8 (≈ 11.2 µM)	2 (≈ 2.8 µM)	0.5 (≈ 0.7 µM)	4 (≈ 5.6 µM)	2 (≈ 2.8 µM)	2 (≈ 2.8 µM)	–	Cc1ccc(-[n+]2c(N)cc(N)nc2SCC2=C(C(=O)[O-])N3C(=O)C(NC(=O)/C(=N\OC(C)(C)C(=O)O)c4cnc(N)s4)C3SC2)c(C)c1 (stereo unspecified)
2 (≈ 2.96 µM)	0.13 (≈ 0.192 µM)	0.13 (≈ 0.192 µM)	1 (≈ 1.48 µM)	0.5 (≈ 0.739 µM)	0.03 (≈ 0.0443 µM)	8 (≈ 11.8 µM)	0.13 (≈ 0.192 µM)	0.25 (≈ 0.369 µM)	8 (≈ 11.8 µM)	4 (≈ 5.91 µM)	0.25 (≈ 0.369 µM)	–	Cc1c(N)nc(SCC2=C(C(=O)[O-])N3C(=O)C(NC(=O)/C(=N\OC(C)(C)C(=O)O)c4cnc(N)s4)C3SC2)[n+]2nc(C)n(C)c12 (stereo unspecified)
1 (≈ 1.57 µM)	0.13 (≈ 0.204 µM)	0.06 (≈ 0.0939 µM)	4 (≈ 6.26 µM)	0.25 (≈ 0.391 µM)	0.02 (≈ 0.0313 µM)	4 (≈ 6.26 µM)	0.13 (≈ 0.204 µM)	0.06 (≈ 0.0939 µM)	4 (≈ 6.26 µM)	2 (≈ 3.13 µM)	0.25 (≈ 0.391 µM)	–	COc1cc(N)nc(SCC2=C(C(=O)[O-])N3C(=O)C(NC(=O)/C(=N\OC(C)(C)C(=O)O)c4cnc(N)s4)C3SC2)[n+]1C (stereo unspecified)
